{"source": "ChEMBL document CHEMBL2146399", "about": "“Anti-androgen receptor activity of apoptotic CK2 inhibitor CX4945 in human prostate cancer LNCap cells” (Bioorg Med Chem Lett, 2012)", "key": {"[1]": {"tested_on": "LNCaP", "test": "Induction of apoptosis in human LNCAP cells assessed as increase in caspase3 activation at >10 uM after 1 to 2 days", "format": "functional, cell-based", "procedure,_shortened": "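LNCaP cells seeded at 1 10^4 per well, cultured 24 h, then treated 1 or 2 days. Caspase-3 activity read with a commercial caspase-3 kit in triplicate. Significance by Student's t-test, P < 0.05.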"}, "[2]": {"test": "Cytotoxicity against human RWPE1 cells assessed as cell viability at 10 uM after 3 days by CCK8 method", "format": "cell-based, RWPE-1", "settings": "read-out: Activity", "procedure,_shortened": "(§1)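 Normal prostate RWPE-1 cells kept in keratinocyte serum-free medium with 0.05 mg/ml bovine pituitary extract and 5 ng/ml recombinant human EGF. Cells seeded at 1 10^4 per well, cultured 24 h, then treated 1–3 days. Viability measured by CCK-8 in triplicate.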"}, "[3]": {"tested_on": "LNCaP", "test": "Cytotoxicity against human LNCAP cells assessed as cell viability at 10 uM by CCK8 method", "format": "functional, cell-based", "settings": "TDE = time-dependent effect"}, "[4]": {"test": "Cytotoxicity against human RWPE1 cells assessed as cell viability after 1 to 3 days by CCK8 method", "format": "cell-based", "settings": "rwpe-1", "procedure,_shortened": "as §1"}, "[5]": {"tested_on": "LNCaP", "test": "Cytotoxicity against human LNCAP cells assessed as cell viability after 4 days by CCK8 method", "format": "functional, cell-based", "settings": "96 h", "procedure,_shortened": "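LNCaP cells grown in RPMI1640 with 10% FBS plus penicillin/streptomycin at 37 °C, 5% CO2. Cells seeded at 3 10^3 per well, cultured 24 h, then exposed to compound for 4 days. Viability read by CCK-8 absorbance, in triplicate.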"}, "[6]": {"tested_on": "LNCaP", "test": "Cytotoxicity against human LNCAP cells assessed as cell viability at 1 to 10 uM after 1 day by luciferase assay", "format": "cell-based", "settings": "24 h, in the assay text read “by CCK-8 assay” for “by luciferase assay”", "procedure,_shortened": "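LNCaP cells lentivirally transduced with an AR luciferase reporter and selected with 30 µg/ml puromycin. Cells at 4 10^4 per well, kept 1 day in 10% stripped FBS, then treated 1 day in 0.1% stripped FBS with or without 0.1 µM DHT. Luciferase measured for AR activation and CCK-8 for viability; Student's t-test.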"}, "[7]": {"tested_on": "LNCaP", "test": "Induction of apoptosis in human LNCAP cells at 30 uM after 72 hrs by AnnexinV staining based fluorescent microscopy", "format": "functional, cell-based", "procedure,_shortened": "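LNCaP cells (5 10^4) plated on coverslips coated with 1% gelatin and treated 72 h. Annexin V kit staining, fixation in 2% formaldehyde, nuclei counterstained with 10 µg/ml DAPI. Annexin V-positive cells counted by fluorescence microscopy.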"}, "[8]": {"tested_on": "LNCaP", "test": "Antiapoptotic activity against human LNCAP cells assessed as cell survival at 10 uM after 1 day by CCK8 method", "format": "functional", "settings": "24 h, read-out: Activity"}, "[9]": {"tested_on": "LNCaP", "test": "Downregulation of CK2alpha expression in human LNCAP cells assessed as reduction of cytosolic protein level at 10 uM after 12 to 24 hrs by Western blot analysis", "format": "functional, cell-based", "procedure,_shortened": "(§2)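 Western blot: cells homogenized and spun at 10,000 g for 15 min. Supernatant kept as cytoplasmic fraction; nuclear proteins extracted with a kit. Denatured proteins run on gels, transferred to PVDF, probed with specific antibodies, and detected by enhanced chemiluminescence.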"}, "[10]": {"tested_on": "LNCaP", "test": "Downregulation of CK2alpha expression in human LNCAP cells assessed as reduction of nuclear protein level at 10 uM after 12 to 24 hrs by Western blot analysis", "format": "functional, cell-based", "procedure,_shortened": "as §2"}, "[11]": {"tested_on": "LNCaP", "test": "Inhibition of Akt phosphorylation in human LNCAP cells at 0.1 to 30 uM after 30 mins by Western blot analysis", "format": "cell-based", "procedure,_shortened": "as §2"}, "[12]": {"tested_on": "LNCaP", "test": "Downregulation of survivin expression in human LNCAP cells at 0.1 to 30 uM after 24 hrs by Western blot analysis", "format": "functional, cell-based", "procedure,_shortened": "as §2"}}, "note": "Activity calls are given as the source filed them. The rule behind the calls is not given here."}
{"smiles": "O=C(O)c1ccc2c(c1)nc(Nc1cccc(Cl)c1)c1ccncc12", "note": "[SILMITASERTIB]", "values": [{"measurement": "Activity", "setting": "[1]", "result": "Active"}, {"measurement": "viability at 72 h, 10 µM", "setting": "[2]", "result": 94, "unit": "%"}, {"measurement": "Activity", "setting": "[3]", "result": "tde"}, {"measurement": "Activity", "setting": "[4]", "result": "Non-toxic"}, {"measurement": "IC50", "setting": "[5]", "result": 4.59, "unit": "µM"}, {"measurement": "Activity", "setting": "[6]", "result": "Non-toxic"}, {"measurement": "Activity", "setting": "[7]", "result": "Active"}, {"measurement": "viability at 10 µM", "setting": "[8]", "result": 72, "unit": "%"}, {"measurement": "Activity", "setting": "[9]", "result": "Active"}, {"measurement": "Activity", "setting": "[10]", "result": "Active"}]}
{"smiles": "O=c1cc(N2CCOCC2)oc2c(-c3ccccc3)cccc12", "values": [{"measurement": "inhibition", "setting": "[11]", "result": "Active"}, {"measurement": "Activity", "setting": "[12]", "result": "Active"}]}
